What was measured:
MONO-MAC-6 [1] = test: Upregulation of TNFalpha mRNA expression level in LPS-stimulated human MONO-MAC-6 cells at 5 uM preincubated for 30 mins followed by LPS stimulation measured after 2 hrs by qRT-PCR method (reference value: 3.10); assay type: functional
MONO-MAC-6 [2] = test: Downregulation of IL-6 mRNA expression level in human MONO-MAC-6 cells at 5 uM incubated for 30 mins measured after 1 hr by qRT-PCR method relative to control; assay type: functional
MONO-MAC-6 [3] = test: Downregulation of PTX3 mRNA expression level in LPS-stimulated human MONO-MAC-6 cells at 5 uM preincubated for 30 mins followed by LPS stimulation measured after 1 hr by oligonucleotide array hybridization assay (reference value: 1.10); assay type: functional
Procedure, shortened: (§1)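 Total RNA was isolated, transcribed and labeled with DY-647 dye, then co-hybridized with DY-548-labeled cDNA from untreated cells on an inflammation oligonucleotide chip (780 gene probes). Differential expression >1.5 was taken as significant.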

MONO-MAC-6 [4] = test: Downregulation of ICAM1 mRNA expression level in human MONO-MAC-6 cells at 5 uM incubated for 30 mins measured after 2 hrs by oligonucleotide array hybridization assay relative to control; assay type: functional; procedure, shortened: as §1
MONO-MAC-6 [5] = test: Downregulation of CXCL2 mRNA expression level in LPS-stimulated human MONO-MAC-6 cells at 5 uM preincubated for 30 mins followed by LPS stimulation measured after 6 hrs by oligonucleotide array hybridization assay (reference value: 9.41); assay type: functional; procedure, shortened: as §1
MONO-MAC-6 [6] = test: Upregulation of PTGS2 mRNA expression level in human MONO-MAC-6 cells at 5 uM incubated for 30 mins measured after 4 hrs by oligonucleotide array hybridization assay relative to control; assay type: functional
MONO-MAC-6 [7] = test: Upregulation of CCL4 mRNA expression level in LPS-stimulated human MONO-MAC-6 cells at 5 uM preincubated for 30 mins followed by LPS stimulation measured after 2 hrs by oligonucleotide array hybridization assay (reference value: 5.78); assay type: functional
MONO-MAC-6 [8] = test: Upregulation of CXCL3 mRNA expression level in human MONO-MAC-6 cells at 5 uM incubated for 30 mins measured after 1 hr by oligonucleotide array hybridization assay relative to control; assay type: functional
MONO-MAC-6 [9] = test: Upregulation of CXCL10 mRNA expression level in LPS-stimulated human MONO-MAC-6 cells at 5 uM preincubated for 30 mins followed by LPS stimulation measured after 6 hrs by oligonucleotide array hybridization assay (reference value: 1.57); assay type: functional
MONO-MAC-6 [10] = test: Upregulation of IL23A mRNA expression level in human MONO-MAC-6 cells at 5 uM incubated for 30 mins measured after 4 hrs by qRT-PCR method relative to control; assay type: functional
MONO-MAC-6 [11] = test: Downregulation of PTX3 mRNA expression level in human MONO-MAC-6 cells at 5 uM incubated for 30 mins measured after 2 hrs by oligonucleotide array hybridization assay relative to control; assay type: functional; procedure, shortened: as §1
PBMC = test: Inhibition of mmLDL-stimulated apoptosis in human PBMC assessed as apoptotic cells at 2 uM preincubated for 30 mins followed by mmLDL stimulation measured after 4 hrs by YO-PRO-1/Hoechst 33342 staining based assay (reference value: 100%); assay type: functional; set-up: scale not given: the % may be the effect or the level left
Procedure, shortened: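 PBMC pre-incubated 30 min with 2 μM compound, then stimulated with mmLDL (27 μg/mL; line 5) or TNFalpha (3 ng/mL; line 1) for 4 h. Apoptotic cells stained with YO-PRO-1 and all cells with Hoechst 33342. Each plate had control, stimulus, compound alone and compound plus stimulus; n = 3. Values are on a 0% (untreated control, corrected for spontaneous apoptosis) to 100% (stimulus alone) scale; means ± SE.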

MONO-MAC-6 [12] = test: Upregulation of TNFalpha mRNA expression level in LPS-stimulated human MONO-MAC-6 cells at 5 uM preincubated for 30 mins followed by LPS stimulation measured after 1 hr by qRT-PCR method (reference value: 1.08); assay type: functional
[13] = biological target: T1, Acid ceramidase (Homo sapiens) (UniProt Q13510); test: Inhibition of acid ceramidase in human PBMC assessed as ratio of C24:1-ceramide/lipid phosphate level at 10 uM incubated for 30 mins measured after 4 hrs by HPLC method; assay type: cell-based
T1 sequence (whole entry): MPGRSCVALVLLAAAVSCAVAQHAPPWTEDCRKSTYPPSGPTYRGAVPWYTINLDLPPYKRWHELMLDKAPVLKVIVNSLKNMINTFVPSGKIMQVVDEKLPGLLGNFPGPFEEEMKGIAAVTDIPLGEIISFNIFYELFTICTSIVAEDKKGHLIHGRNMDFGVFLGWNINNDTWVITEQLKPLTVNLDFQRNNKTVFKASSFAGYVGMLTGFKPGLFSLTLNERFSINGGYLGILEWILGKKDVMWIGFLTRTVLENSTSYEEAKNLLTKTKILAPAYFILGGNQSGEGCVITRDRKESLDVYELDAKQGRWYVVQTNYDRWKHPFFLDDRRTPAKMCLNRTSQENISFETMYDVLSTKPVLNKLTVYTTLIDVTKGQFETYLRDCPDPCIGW
Procedure, shortened: (§2)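 Human macrophages from primary culture were preincubated 30 min with 10 µM compound. They were then stimulated 4 h with mmLDL (54 µg/mL), TNFalpha (3 ng/mL) or exogenous C6-ceramide (10 µM), or left unstimulated. Individual ceramide species (C16 and C24:1) were quantified in the cell lipid extracts.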

MONO-MAC-6 [14] = test: Downregulation of CXCL3 mRNA expression level in LPS-stimulated human MONO-MAC-6 cells at 5 uM preincubated for 30 mins followed by LPS stimulation measured after 1 hr by oligonucleotide array hybridization assay (reference value: 1.18); assay type: functional; procedure, shortened: as §1
MONO-MAC-6 [15] = test: Downregulation of IL-6 mRNA expression level in human MONO-MAC-6 cells at 5 uM incubated for 30 mins measured after 6 hrs by qRT-PCR method relative to control; assay type: functional
MONO-MAC-6 [16] = test: Downregulation of PTX3 mRNA expression level in human MONO-MAC-6 cells at 5 uM incubated for 30 mins measured after 6 hrs by oligonucleotide array hybridization assay relative to control; assay type: functional; procedure, shortened: as §1
MONO-MAC-6 [17] = test: Upregulation of IL23A mRNA expression level in LPS-stimulated human MONO-MAC-6 cells at 5 uM preincubated for 30 mins followed by LPS stimulation measured after 4 hrs by qRT-PCR method (reference value: 10.78); assay type: functional
[18] = biological target: T1, Acid ceramidase (Homo sapiens); test: Inhibition of mmLDL-stimulated acid ceramidase in human PBMC assessed as ratio of C24:1-ceramide/lipid phosphate level at 10 uM preincubated for 30 mins followed by mmLDL stimulation measured after 4 hrs by HPLC method (reference value: 1.16); assay type: cell-based; procedure, shortened: as §2
MONO-MAC-6 [19] = test: Downregulation of TNFalpha mRNA expression level in human MONO-MAC-6 cells at 5 uM incubated for 30 mins measured after 6 hrs by qRT-PCR method relative to control; assay type: functional
MONO-MAC-6 [20] = test: Upregulation of CXCL2 mRNA expression level in human MONO-MAC-6 cells at 5 uM incubated for 30 mins measured after 2 hrs by oligonucleotide array hybridization assay relative to control; assay type: functional
MONO-MAC-6 [21] = test: Downregulation of CCL4 mRNA expression level in human MONO-MAC-6 cells at 5 uM incubated for 30 mins measured after 2 hrs by oligonucleotide array hybridization assay relative to control; assay type: functional; procedure, shortened: as §1

Structure (SMILES): COc1ccc(CCN(C)CCCn2c3ccccc3c3ccccc32)cc1
- fold change (FC) (MONO-MAC-6 [1]): 1.34
- fold change (FC) (MONO-MAC-6 [2]): 1.04
- fold change (FC) (MONO-MAC-6 [3]): 1.02
- fold change (FC) (MONO-MAC-6 [4]): 1.28
- fold change (FC) (MONO-MAC-6 [5]): 1.01
- fold change (FC) (MONO-MAC-6 [6]): 1.17
- fold change (FC) (MONO-MAC-6 [7]): 3.09
- fold change (FC) (MONO-MAC-6 [8]): 1.46
- fold change (FC) (MONO-MAC-6 [9]): 1.12
- fold change (FC) (MONO-MAC-6 [10]): 1.39
- fold change (FC) (MONO-MAC-6 [11]): 1.61
- Activity (PBMC): 33 - 49%
- fold change (FC) (MONO-MAC-6 [12]): 1.23
- Ratio [13]: 8.71
- fold change (FC) (MONO-MAC-6 [14]): 1.24
- fold change (FC) (MONO-MAC-6 [15]): 46.64
- fold change (FC) (MONO-MAC-6 [16]): 3.91
- fold change (FC) (MONO-MAC-6 [17]): 1.71
- Ratio [18]: 2.45
- fold change (FC) (MONO-MAC-6 [19]): 2.08
- fold change (FC) (MONO-MAC-6 [20]): 1.11
- fold change (FC) (MONO-MAC-6 [21]): 1.05
